Assay results published in ChEMBL document CHEMBL5126614 (ACS Med Chem Lett, 2022).
Each block holds one compound with its values, some of them ahead of it. Activity calls are given as the source filed them. The calls are words filed in the database; no cut-off is given here.

Experiments:
Rhesus monkey [1] = assay: Anti-obesity activity in type 2 diabetes rhesus monkey model assessed as reduction in cumulative food intake at 30 ug/kg, sc qd for 3 weeks and measured daily for 21 days relative to baseline; type: functional, Macaca mulatta; set-up: scale not given: the % may be the effect or the level left; settings: dose 30 µg/kg
Rhesus monkey [2] = assay: Anti-obesity activity in type 2 diabetes rhesus monkey model assessed as reduction in body weight at 30 ug/kg, sc qd for 1 week and measured during 1 week relative to control; type: functional, Macaca mulatta; set-up: scale not given: the % may be the effect or the level left; settings: dose 30 µg/kg, time 1 weeks
Rhesus monkey [3] = assay: Antidiabetic activity in type 2 diabetes rhesus monkey model assessed as corrected fasting glucose level at 30 ug/kg, sc qd for 3 weeks and measured on day 22 by intravenous glucose tolerance test; type: functional, Macaca mulatta; settings: dose 30 µg/kg, time 22 day
Procedure, shortened: (§1)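 Type 2 diabetic rhesus monkeys received daily dosing for 3 weeks, alongside vehicle and a liraglutide benchmark at 30 μg/kg. Fasting plasma glucose was compared with baseline or vehicle, and fasting insulin with vehicle.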

Rhesus monkey [4] = assay: Anti-obesity activity in type 2 diabetes rhesus monkey model assessed as weight loss at 30 ug/kg, sc qd for 3 weeks relative to control; type: functional, Macaca mulatta; settings: dose 30 µg/kg
Rhesus monkey [5] = assay: Anti-obesity activity in type 2 diabetes rhesus monkey model assessed as reduction in body weight at 30 ug/kg, sc qd for 3 weeks and measured during third week of dosing relative to control; type: functional, Macaca mulatta; set-up: scale not given: the % may be the effect or the level left; settings: dose 30 µg/kg
Rhesus monkey [6] = assay: Anti-obesity activity in type 2 diabetes rhesus monkey model assessed as reduction in body weight at 30 ug/kg, sc qd for 2 weeks and measured during second week of dosing relative to control; type: functional, Macaca mulatta; set-up: scale not given: the % may be the effect or the level left; settings: dose 30 µg/kg
[7] = Elimination half life in Wistar-Han rat at 0.1 mg/kg, iv by LC-MS analysis; type: ADME, organism-based; settings: in vivo, read-out: beta t1/2 (converted)
Procedure, shortened: (§2)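 Single IV or SC dose in male Wistar Han naïve rats and in rhesus monkeys, n = 3 animals per group. Peptide formulated in mannitol buffer (5% mannitol, 5 mM sodium phosphate, pH 8). Plasma concentration–time profiles were measured and peptide levels quantified by LCMS assay.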

[8] = AUC (0 to infinity) in Wistar-Han rat at 0.2 mg/kg, sc by LC-MS analysis; type: ADME, organism-based; set-up: time infinity, dose 0.2 mg/kg, route sc; settings: in vivo; procedure, shortened: as §2
[9] = Toxicity in rhesus monkey; set-up: species or system Macaca mulatta; settings: in vivo
Rhesus monkey [10] = assay: Anti-obesity activity in type 2 diabetes rhesus monkey model assessed as increase in fasting ketone beta-hydroxybutyrate level at 3 ug/kg, sc qd for 3 weeks and measured on day 22 relative to control; settings: dose 3 µg/kg, time 22 day
[11] = AUC (0 to infinity) in Wistar-Han rat at 0.1 mg/kg, iv by LC-MS analysis; type: ADME, organism-based; set-up: time infinity, dose 0.1 mg/kg, route iv; settings: in vivo; procedure, shortened: as §2
Rhesus monkey [12] = assay: Potency index, ratio of compound to liraglutide anti-obesity activity in type 2 diabetes rhesus monkey model assessed as […] in FGF21 expression; type: functional, Macaca mulatta
[13] = Agonist activity at rhesus monkey GLP1R; set-up: species or system Macaca mulatta
Rhesus monkey [14] = assay: Potency index, ratio of compound to liraglutide anti-obesity activity in type 2 diabetes rhesus monkey model assessed as reduction in body weight; type: functional, Macaca mulatta
Rhesus monkey [15] = assay: Anti-obesity activity in type 2 diabetes rhesus monkey model assessed as increase in free fatty acid level at 3 ug/kg, sc qd for 3 weeks and measured on day 22 relative to control; type: functional, Macaca mulatta; settings: dose 3 µg/kg, time 22 day
Rhesus monkey [16] = assay: Anti-obesity activity in type 2 diabetes rhesus monkey model assessed as increase in FGF21 expression at 3 ug/kg, sc qd for 3 weeks and measured on day 22 relative to baseline; type: functional, Macaca mulatta; settings: dose 3 µg/kg, time 22 day
[17] = Volume of distribution at steady state in rhesus monkey at 0.01 mg/kg, iv by LC-MS analysis; type: ADME, organism-based, Macaca mulatta; settings: in vivo, read-out: Vdss; procedure, shortened: as §2
[18] = Plasma clearance in Wistar-Han rat at 0.1 mg/kg, iv by LC-MS analysis; type: ADME, organism-based; procedure, shortened: as §2
[19] = Solubility of compound at pH 3 to 5; type: physicochemical; settings: buffer
[20] = Cmax in Wistar-Han rat at 0.2 mg/kg, sc by LC-MS analysis; type: ADME, organism-based; set-up: dose 0.2 mg/kg, route sc; settings: in vivo; procedure, shortened: as §2
[21] = AUC (0 to infinity) in rhesus monkey at 0.01 mg/kg, iv by LC-MS analysis; type: ADME, organism-based, Macaca mulatta; set-up: time infinity, dose 0.01 mg/kg, route iv; settings: in vivo; procedure, shortened: as §2
Rhesus monkey [22] = assay: Antidiabetic activity in type 2 diabetes rhesus monkey model assessed as reduction in fasting insulin level at 3 ug/kg, sc qd for 3 weeks and measured on day 22 relative to control; type: functional, Macaca mulatta; set-up: scale not given: the % may be the effect or the level left; settings: dose 3 µg/kg, time 22 day; procedure, shortened: as §1
[23] = Volume of distribution at steady state in Wistar-Han rat at 0.1 mg/kg, iv by LC-MS analysis; type: ADME, organism-based; settings: in vivo, read-out: Vdss; procedure, shortened: as §2
[24] = Tmax in rhesus monkey at 0.05 mg/kg, sc by LC-MS analysis; type: ADME, organism-based, Macaca mulatta; settings: in vivo; procedure, shortened: as §2
Rhesus monkey [25] = assay: Antidiabetic activity in type 2 diabetes rhesus monkey model assessed as HOMA-IR at 3 ug/kg, sc qd for 3 weeks and measured on day 22 (reference value: 9.6 +/- 1.9); type: functional, Macaca mulatta; settings: dose 3 µg/kg, time 22 day
[26] = Toxicity in rat; settings: in vivo
Rhesus monkey [27] = assay: Antidiabetic activity in type 2 diabetes rhesus monkey model assessed as reduction in fasting glucose level at 3 ug/kg, sc qd for 3 weeks and measured on day 22 by intravenous glucose tolerance test; type: functional, organism-based; settings: Macaca mulatta, dose 3.0 µg/kg, time 22.0 day; procedure, shortened: as §1
[28] = Tmax in Wistar-Han rat at 0.2 mg/kg, sc by LC-MS analysis; type: ADME, organism-based; settings: in vivo; procedure, shortened: as §2
[29] = Plasma clearance in rhesus monkey at 0.01 mg/kg, iv by LC-MS analysis; type: ADME, organism-based, Macaca mulatta; procedure, shortened: as §2
Rhesus monkey [30] = assay: Anti-obesity activity in type 2 diabetes rhesus monkey model assessed as weight loss at 3 ug/kg, sc qd for 3 weeks relative to control; type: functional, Macaca mulatta; settings: dose 3 µg/kg
[31] = Agonist activity at rhesus monkey GCGR; set-up: species or system Macaca mulatta
[32] = Solubility of compound at pH 7; type: physicochemical; settings: buffer
Dipeptidyl peptidase 4 = Dipeptidyl peptidase 4 (Homo sapiens, UniProt P27487); assay: Stability of compound assessed as DPP4 (unknown origin)-mediated hydrolysis; type: ADME
Procedure, shortened: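 Peptide incubated overnight at 37 °C with DPP-IV enzyme. Stability judged by receptor bioactivity measured after incubation.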

Homo sapiens = organism: Homo sapiens; assay: Selectivity ratio of EC50 for human GCGR expressed in frozen cells to EC50 for human GLP1R expressed in frozen cells; type: cell-based
[33] = AUC (0 to infinity) in rhesus monkey at 0.05 mg/kg, sc by LC-MS analysis; type: ADME, organism-based, Macaca mulatta; set-up: time infinity, dose 0.05 mg/kg, route sc; settings: in vivo; procedure, shortened: as §2
[34] = Terminal half life in rhesus monkey at 0.01 mg/kg, iv by LC-MS analysis; type: ADME, organism-based, Macaca mulatta; settings: in vivo, read-out: beta t1/2 (converted); procedure, shortened: as §2
[35] = Solubility of compound at pH 8; type: physicochemical; settings: buffer
[36] = Cmax in rhesus monkey at 0.05 mg/kg, sc by LC-MS analysis; type: ADME, organism-based, Macaca mulatta; set-up: dose 0.05 mg/kg, route sc; settings: in vivo; procedure, shortened: as §2
[37] = Bioavailability in Wistar-Han rat at 0.2 mg/kg, sc by LC-MS analysis; type: ADME, organism-based; settings: in vivo; procedure, shortened: as §2
Macaca mulatta = organism: Macaca mulatta; assay: Selectivity ratio of EC50 for rhesus monkey GCGR to EC50 for rhesus monkey GLP1R
Rhesus monkey [38] = assay: Anti-obesity activity in type 2 diabetes rhesus monkey model assessed as reduction in cumulative food intake at 3 ug/kg, sc qd for 3 weeks and measured daily for 21 days relative to baseline; type: functional, Macaca mulatta; set-up: scale not given: the % may be the effect or the level left; settings: dose 3 µg/kg
Rhesus monkey [39] = assay: Antidiabetic activity in type 2 diabetes rhesus monkey model assessed as increase in total adiponectin level at 3 ug/kg, sc qd for 3 weeks and measured on day 22; settings: Macaca mulatta, dose 3.0 µg/kg, time 22.0 day
[40] = Bioavailability in rhesus monkey at 0.05 mg/kg, sc by LC-MS analysis; type: ADME, organism-based, Macaca mulatta; settings: in vivo; procedure, shortened: as §2

Chain of Dipeptidyl peptidase 4 (P27487 whole entry): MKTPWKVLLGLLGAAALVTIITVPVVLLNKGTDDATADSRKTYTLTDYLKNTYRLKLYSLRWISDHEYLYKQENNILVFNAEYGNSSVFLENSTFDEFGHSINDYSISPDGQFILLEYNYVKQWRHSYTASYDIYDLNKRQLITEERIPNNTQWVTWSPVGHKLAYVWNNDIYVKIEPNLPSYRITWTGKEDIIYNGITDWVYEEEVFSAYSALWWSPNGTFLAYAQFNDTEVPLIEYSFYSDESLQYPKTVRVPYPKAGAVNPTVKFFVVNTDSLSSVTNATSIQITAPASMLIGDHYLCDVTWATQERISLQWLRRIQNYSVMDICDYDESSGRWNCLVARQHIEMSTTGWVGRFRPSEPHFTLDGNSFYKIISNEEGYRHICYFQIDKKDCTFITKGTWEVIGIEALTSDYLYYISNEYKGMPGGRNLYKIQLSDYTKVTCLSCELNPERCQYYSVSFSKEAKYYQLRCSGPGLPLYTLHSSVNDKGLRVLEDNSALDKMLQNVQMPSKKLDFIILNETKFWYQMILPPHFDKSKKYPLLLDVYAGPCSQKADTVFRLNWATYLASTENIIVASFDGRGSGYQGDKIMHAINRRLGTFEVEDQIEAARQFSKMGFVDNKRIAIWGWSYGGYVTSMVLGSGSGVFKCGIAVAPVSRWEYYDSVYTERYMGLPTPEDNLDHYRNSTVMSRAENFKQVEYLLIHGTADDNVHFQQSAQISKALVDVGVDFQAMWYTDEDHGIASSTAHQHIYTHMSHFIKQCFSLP

SMILES: CCCCCCCCCCCCCCCC(=O)N[C@@H](CCC(=O)NCCCC[C@H](NC(=O)[C@H](C)NC(=O)[C@H](C)NC(=O)[C@H](CCC(N)=O)NC(=O)CNC(=O)[C@H](CCC(=O)O)NC(=O)[C@H](CC(C)C)NC(=O)[C@H](Cc1ccc(O)cc1)NC(=O)[C@H](CO)NC(=O)[C@H](CO)NC(=O)[C@@H](NC(=O)[C@H](CC(=O)O)NC(=O)[C@H](CO)NC(=O)[C@@H](NC(=O)[C@H](Cc1ccccc1)NC(=O)[C@@H](NC(=O)CNC(=O)[C@H](CCC(=O)O)NC(=O)[C@H](C)NC(=O)[C@@H](N)Cc1cnc[nH]1)[C@@H](C)O)[C@@H](C)O)C(C)C)C(=O)N[C@@H](CCC(=O)O)C(=O)N[C@@H](Cc1ccccc1)C(=O)N[C@H](C(=O)N[C@@H](C)C(=O)N[C@@H](Cc1c[nH]c2ccccc12)C(=O)N[C@@H](CC(C)C)C(=O)N[C@H](C(=O)N[C@@H](CCCNC(=N)N)C(=O)NCC(=O)N[C@@H](CCCNC(=N)N)C(=O)NCC(=O)O)C(C)C)[C@@H](C)CC)C(=O)O [LIRAGLUTIDE]
- Activity (Rhesus monkey [1]): 32%
- Activity (Rhesus monkey [2]): 1.7%
- Activity (Rhesus monkey [3]): 30 mg/dL
- Activity (Rhesus monkey [4]): 3.3%
- Activity (Rhesus monkey [5]): 0.6%
- Activity (Rhesus monkey [6]): 1%

- half-life [7]: 3 h
- AUC(0-inf) [8]: 0.37 µM·h
- AUC(0-inf) [11]: 1.05 µM·h
- EC50 [13]: 9 pM
- Vd [17]: 0.16 L/kg
- clearance [18]: 0.42 mL/min/kg
- solubility [19]: Insoluble
- Cmax [20]: 25 nM
- AUC(0-inf) [21]: 0.4 µM·h
- Vd [23]: 0.1 L/kg
- Tmax [24]: 18 h
- Tmax [28]: 5.3 h
- clearance [29]: 0.12 mL/min/kg
- EC50 [31]: 7 pM
- solubility [32]: > 20 mg/mL
- Stability (Dipeptidyl peptidase 4): Stable
- AUC(0-inf) [33]: 1.25 µM·h
- half-life [34]: 16 h
- solubility [35]: > 80 mg/mL
- Cmax [36]: 30 nM
- bioavailability [37]: 18%
- Ratio EC50 (Macaca mulatta): 0.8
- bioavailability [40]: 63%
SMILES: CCCCCCCCCCCCCCCC(=O)N[C@@H](CCC(=O)N[C@@H](CCC(=O)NCCCC[C@H](NC(=O)[C@H](CC(=O)O)NC(=O)[C@H](CO)NC(=O)[C@@H](NC(=O)[C@H](Cc1ccccc1)NC(=O)[C@@H](NC(=O)CNC(=O)[C@H](CCC(N)=O)NC(=O)[C@@H](CO)NC(=O)[C@@H](N)Cc1cnc[nH]1)[C@@H](C)O)[C@@H](C)O)C(=O)N[C@@H](CO)C(=O)N[C@@H](CCCCN)C(=O)N[C@@H](Cc1ccc(O)cc1)C(=O)N[C@@H](CC(C)C)C(=O)N[C@@H](CC(=O)O)C(=O)N[C@@H](C)C(=O)N[C@@H](CCCNC(=N)N)C(=O)N[C@@H](C)C(=O)N[C@@H](C)C(=O)N[C@@H](CCC(N)=O)C(=O)N[C@@H](CC(=O)O)C(=O)N[C@@H](Cc1ccccc1)C(=O)N[C@H](C(=O)N[C@@H](CCC(N)=O)C(=O)N[C@@H](Cc1c[nH]c2ccccc12)C(=O)N[C@@H](CC(C)C)C(=O)N[C@@H](CC(C)C)C(=O)N[C@@H](CC(=O)O)C(=O)N[C@H](C(N)=O)[C@@H](C)O)C(C)C)C(=O)O)C(=O)O
- Activity [9]: Non-Toxic
- fold change (FC) (Rhesus monkey [10]): 4
- fold change (FC) (Rhesus monkey [12]): >3
- fold change (FC) (Rhesus monkey [14]): 2
- Activity (Rhesus monkey [15]): 63%
- fold change (FC) (Rhesus monkey [16]): >3
- Activity (Rhesus monkey [22]): 50%
- Activity (Rhesus monkey [25]): 9.6
- Activity [26]: Non-Toxic
- Activity (Rhesus monkey [27]): Active
- Activity (Rhesus monkey [30]): 7.6%
- Ratio EC50 (Homo sapiens): 0.9
- Activity (Rhesus monkey [38]): 30%
- Activity (Rhesus monkey [39]): Active
